Hits are enriched below; roughly 3.6% of the tested compounds scored in any of these assays.
AHR act: activates the human aryl hydrocarbon receptor; 320,000 tested, 2.5% active; activation, % at 5 µM; AHR-responsive luciferase reporter cells, luminescence; in the data active = activation above about 47%
Target sequence (P35869 whole entry, looked up): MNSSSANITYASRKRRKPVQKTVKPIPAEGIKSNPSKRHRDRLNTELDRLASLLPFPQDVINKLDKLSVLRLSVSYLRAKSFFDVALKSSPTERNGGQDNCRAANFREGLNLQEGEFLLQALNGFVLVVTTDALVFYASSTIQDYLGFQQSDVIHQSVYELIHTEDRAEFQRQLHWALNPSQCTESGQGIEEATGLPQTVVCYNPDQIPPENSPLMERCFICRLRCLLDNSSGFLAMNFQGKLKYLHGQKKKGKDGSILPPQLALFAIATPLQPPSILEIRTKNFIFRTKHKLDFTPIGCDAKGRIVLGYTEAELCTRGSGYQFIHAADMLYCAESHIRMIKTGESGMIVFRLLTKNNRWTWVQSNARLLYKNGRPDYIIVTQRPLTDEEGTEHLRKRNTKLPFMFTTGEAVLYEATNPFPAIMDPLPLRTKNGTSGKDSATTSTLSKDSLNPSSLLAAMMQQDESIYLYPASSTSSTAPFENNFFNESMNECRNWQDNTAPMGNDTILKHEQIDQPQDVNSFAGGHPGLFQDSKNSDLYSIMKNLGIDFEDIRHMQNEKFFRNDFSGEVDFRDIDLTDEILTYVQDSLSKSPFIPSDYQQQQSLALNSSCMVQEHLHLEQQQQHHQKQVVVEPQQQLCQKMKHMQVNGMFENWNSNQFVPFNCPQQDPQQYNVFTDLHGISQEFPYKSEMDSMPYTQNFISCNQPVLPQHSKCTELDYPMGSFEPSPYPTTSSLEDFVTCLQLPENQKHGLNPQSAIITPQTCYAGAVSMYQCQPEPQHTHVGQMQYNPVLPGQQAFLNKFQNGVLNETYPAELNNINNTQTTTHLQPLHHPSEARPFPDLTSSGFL
STAT3 activator: activators of IL-6 induced STAT3 signaling. AID 871. U3A cells, IL-6 STAT3-luciferase reporter, luminescence; 100% = signal with IL-6 EC80 alone. activation (% of control), % at 5.6 µM. 190,000 tested, 0.91% active;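 active = activation above the screen-wide mean of compound activation plus 3 SD, cut at about 130% in these data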
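Test system: Human STAT1-deficient U3A cells with stable STAT3-luciferase reporter | Also added: Interleukin-6, 33 ng/mL | Timing: Compound pre-incubation 1 h before IL-6, then 6 h stimulation at 37 °C | Technique: Luciferase reporter luminescence | Read-out: Percent of IL-6-only median luminescence | Benchmarks: IL-6-only wells as 100% reference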
Hsp70 act: switches on Hsp70 transcription | HeLa Hsp70 promoter luciferase reporter, luminescence; scaled: vehicle 0, proteasome-inhibitor control 100% | activation, % at 10 µM | 200,000 tested, 0.04% active | AID 1203;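 active = activation above the mean across all tested compounds plus 3 SD, cutoff set per campaign, cut at about 5.5% in these data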
PERK inhibitor: blocks human PERK kinase; Q9NZJ5; CHO PERK-DD fusion, SEAP luminescence translation reporter; inhibition, % at 5.6 µM; 220,000 tested, 0.17% active; AID 1416;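 active = inhibition above the mean inhibition of all tested compounds plus 3 SD, set separately per screening campaign, cut at about 2.9% in these data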;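 also: PERK kinase domain activated by AP20187 dimerizer at 100 nM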
PolyA inhibitor: inhibitors of polyadenylation in S. cerevisiae; 300,000 tested, 0.02% active; AID 1875; S. cerevisiae SKY197-pL101 polyadenylation reporter, beta-gal luminescence; efflux-impaired pdr1/pdr3 knockout yeast; score 100 = 6 SD above DMSO; activity score, % at 12 µM;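 active = lowest replicate activity score at least 50, where 100 means six control SD above control mean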;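 also: yeast exposed to compound for 9 h at 30 °C; higher score means more reporter readthrough which indicates perturbed polyadenylation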
HSF1 inhib: HSF1 inhibition; NIH3T3-HGL HSE-luciferase, MG132-induced, luminescence 8 h; hits give low values; activity change, negative = inhibition, % at 7.5 µM (by protocol); 300,000 tested, 0.77% active; AID 2098;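 active = more than half of replicate wells show activity change below -50%, luminescence cut by over half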;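 also: luciferase reports HSF-1 transcriptional activity via heat shock element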
Each line names hits and unclear results; the compound was inactive in the other large screens.

Cn1cnc(S(=O)(=O)N2CCc3ccccc32)c1	PERK inhibitor 3.1
C=CCn1c2ccccc2c2nnc(SCC(=O)O)nc21	HSF1 inhib -60 (no result: STAT3 activator, Hsp70 act, PERK inhibitor)
COc1ccc(-c2noc(N3CCC(C(=O)NCCCN4CCCC(C)C4)CC3)n2)cc1 (configuration not stated)	none (no result: STAT3 activator, Hsp70 act, PERK inhibitor)
COc1ccc(C=O)cc1Cn1ccnc1C	HSF1 inhib -77
Cc1cc(=O)[nH]c(SCC(=O)Nc2ccc3c(c2)OCCO3)n1	PERK inhibitor 3.3
O=C(Nc1ccc(Cl)cn1)c1cccc2c(Br)cccc12	AHR act 74.1 (no result: STAT3 activator, Hsp70 act, PERK inhibitor)
CCC(C)(C)n1nnnc1CN(Cc1ccc(Cl)cc1)Cc1ccco1	none
Cc1cc(N2CCC(C)CC2)n2ncc(-c3ccccc3)c2n1	HSF1 inhib -79
O=C(NNC(=O)c1ccc2c(=O)n3c(nc2c1)CCC3)c1ccc(Cl)cc1	none (no result: STAT3 activator, Hsp70 act, PERK inhibitor, PolyA inhibitor, HSF1 inhib)
CC(CN1CCOCC1)OC(=O)C(C)(c1ccccc1)c1ccccc1 (configuration not stated)	none
O=C(Cn1ccc([N+](=O)[O-])n1)NCc1cccnc1	none
Cn1/c(=N/NC(=O)c2ccccc2F)sc2ccccc21	AHR act 70
O=C(Nc1ccc2c(c1)OCO2)c1ccc(N2CCCC2)c([N+](=O)[O-])c1	none
Nc1nccc(-c2ccc(-n3cnc4ccccc43)cc2)n1	AHR act 47.5, STAT3 activator 132.9
O=C(Nc1ccccc1)c1cc2ccc3ccccc3c2s1	AHR act 69 (no result: STAT3 activator, Hsp70 act)
Clc1ccc(C2=CC(c3ccco3)n3ncnc3N2)cc1 (configuration not stated)	AHR act 71
CN(C)C(=O)CN(c1ccc(F)c(Cl)c1)S(C)(=O)=O	STAT3 activator 135
O=C(Nc1ccc2c(c1)OCO2)c1cc(-c2cccnc2)nc2ccccc12	AHR act 47
Cc1ccc(NC(=O)O/N=C/c2c(C)nn(C(C)(C)C)c2C)cc1Cl	HSF1 inhib -93 (no result: STAT3 activator, Hsp70 act)
c1ccc(Cc2c[nH]c3ccccc23)cc1	none (no result: STAT3 activator, Hsp70 act, PERK inhibitor)
O=C(Nc1nnc(Cc2ccccc2)s1)c1ccccc1	AHR act 54.3 (no result: STAT3 activator, Hsp70 act, PERK inhibitor)
O=C(O)COn1c(-c2ccc(Cl)cc2)nc2ccc(Cl)cc21	AHR act 67
CCCSc1nnc(CNS(=O)(=O)c2ccc(C)cc2)n1C	HSF1 inhib -61.1 (no result: STAT3 activator, Hsp70 act, PERK inhibitor)
CC1CCc2nc(NC(=O)CSc3nc4ccccc4o3)sc2C1 (configuration not stated)	HSF1 inhib -59
COc1ccccc1NC(=O)CCCCCN1C(=O)c2cccc([N+](=O)[O-])c2C1=O	none (no result: STAT3 activator, Hsp70 act, PERK inhibitor)
Cc1oc2cc(O)ccc2c(=O)c1Oc1ccccc1Br	AHR act 59
O=C1CC(NCc2cccs2)C(=O)N1c1ccc(Cl)cc1 (configuration not stated)	AHR act 72
O=c1[nH]c(N/N=C\c2ccc3c(c2)OCO3)nc2ccccc12	AHR act 57
N#C/C(=C\c1ccc(/C=C(/C#N)c2nn(CCO)c(N)c2C#N)cc1)c1nn(CCO)c(N)c1C#N	none
COc1ccc(C(=O)NC(C)CCCC(C)(C)O)cc1OC1CCN(C(C)=O)CC1 (configuration not stated)	none (no result: AHR act, STAT3 activator, Hsp70 act, PERK inhibitor)
CC(=O)C[C@H]1c2cc(F)ccc2S(=O)(=O)N1c1ccc(N(C)C)cc1	HSF1 inhib -62 (no result: STAT3 activator, Hsp70 act, PERK inhibitor)
Cn1c(C(=O)c2ccccc2)nc2ccccc21	none (no result: STAT3 activator, Hsp70 act, PERK inhibitor)
Cc1ccccc1CC1(CO)CCCN(Cc2nc(-c3cccs3)oc2C)C1 (configuration not stated)	none
N#C/C(=C1\CCCN1)c1nc2ccccc2c(=O)[nH]1	none
O=C(Nc1ncc2c(n1)-c1ccccc1OC2)c1cccc([N+](=O)[O-])c1	none
CC(CN1CCOCC1)OC(=O)C(c1ccccc1)c1ccccc1 (configuration not stated)	HSF1 inhib -63
c1ccc(C(c2ccccc2)c2ccn[nH]2)cc1	none (no result: STAT3 activator, Hsp70 act, PERK inhibitor)
Cc1ccc(C#N)c(SCc2cccc(Br)c2)n1	none (no result: STAT3 activator, Hsp70 act, PERK inhibitor)
Cc1nnc(N/N=C/c2cc(C)n(-c3ccc(F)cc3)c2C)n1N	HSF1 inhib -96
